This is a sample that favours compounds with a hit; in the whole collection about 2.1% have one here.
Scp-1 inhibitor: Scp-1 phosphatase inhibitors, primary screen, biochemical, colorimetric, uHTS | Carboxy-terminal domain RNA polymerase II polypeptide A small phosphatase 1 (Homo … | Recombinant Scp1, phosphopeptide, malachite green phosphate absorbance | inhibition, % at 20 µM | 0.88% of 340,000 active | AID 493091, 2011;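 active = inhibition above about 50% at 20 µM, limit read from the data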;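 note: plate controls were DMSO wells with enzyme for no effect and wells lacking enzyme for full effect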
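Times: enzyme reaction 45 min at room temperature, colour 5 min, stabilisation 30 min. Material: SCP-1 catalytic fragment, aa 76-261. Medium: Acidic Tris acetate buffer with magnesium and detergent. Signal: colorimetric free-phosphate detection, absorbance 630 nm. Read-out basis: % inhibition of SCP-1 phosphate liberation. Reagent: Phosphorylated 17-residue peptide substrate.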
SUMO1-SIM PPI: modulators of SUMO1 protein-protein interactions, primary screen, biochemical, uHTS | Small ubiquitin-related modifier 1 (Homo sapiens), P63165 | SUMO1 binding to a labelled peptide, TR-FRET, 1 h | inhibition, % at 20 µM | 0.33% of 360,000 active; in the data active = inhibition above about 37%
GRK2 inh: compounds blocking aptamer binding on GRK2 – biochemical, human GRK2, bead flow cytometry, HTS, primary screen; Beta-adrenergic receptor kinase 1 (Homo sapiens), P25098; FAM-aptamer displacement from GRK2; inhibition of aptamer binding, % at 10 µM; 0.59% of 330,000 active; AID 488847, 2010;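 active = inhibition of aptamer binding above 40%, roughly 3 SD of noise, on plates passing a quality check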;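 note: median bead fluorescence of bound FAM aptamer so fluorescent compounds give negative values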
LMPTP block: LMPTP phosphatase inhibitors, primary screen, biochemical, fluorescence intensity, uHTS | Low molecular weight phosphotyrosine protein phosphatase (Homo sapiens), P24666 | recombinant LMPTP-A, OMFP fluorogenic substrate | inhibition, % at 20 µM | 0.22% of 360,000 active;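 active = compounds that cut the enzyme signal by at least half of the control window in the single-dose screen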;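 note: plate controls were DMSO wells with enzyme plus substrate for no effect and substrate without enzyme for full effect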
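test system = LMPTP-A | amount = 0.625 nM LMPTP-A final | reagent = fluorogenic phosphatase substrate OMFP at 400 µM final | incubation = 50 min at room temperature | benchmarks = no-enzyme low control, uninhibited high control | medium = Bis-Tris pH 6.0, DTT, detergent | signal = fluorescence intensity of OMFP turnover product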
DNMT1 inh: human DNMT1 methyltransferase inhibitors, primary screen, biochemical, molecular beacon, fluorescence, HinP1I cleavage, uHTS; inhibition (reported as % activation of signal), % at 10 µM; 0.83% of 360,000 active; in the data active = inhibition above about 50%
STEP inh: STEP phosphatase inhibitors, primary screen, biochemical, fluorescence intensity, uHTS | Tyrosine-protein phosphatase non-receptor type 5 (Homo sapiens), P54829 | recombinant STEP, OMFP fluorogenic substrate | inhibition, % at 20 µM | 0.25% of 360,000 active | AID 588621, 2011;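 active = inhibition at 20 µM, scaled per plate between control wells, above about 37%, limit read from the data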;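 note: 0% = DMSO with enzyme and substrate and 100% = substrate only without enzyme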
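System: STEP (striatal-enriched tyrosine phosphatase) enzyme, cell-free; medium: Bis-Tris pH 6.0 buffer with DTT, detergent; dosing: 20 µM, 1% DMSO; times: reaction 20 min, ambient temperature; detection: fluorescence, 480/540 nm; read-out basis: normalized % inhibition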
Scp1 confirm: Scp-1 phosphatase inhibitors, retest, confirmation, biochemical, colorimetric, single concentration. shares compounds with Scp-1 inhibitor. recombinant SCP-1 catalytic domain, phosphate release, malachite green absorbance. inhibition, % at 20 µM. 61% of 2,500 active. AID 540281, 2011;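 note: plate controls were DMSO with enzyme for no effect and buffer wells lacking enzyme for full effect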
MG interference: colorimetric readout interference by compounds, confirmation, artefact control for Scp-1 inhibitor project, biochemical, single concentration; apparent inhibition (interference), % at 20 µM; Colorimetric interference counterscreen, malachite green absorbance 630 nm; AID 540313, 2011; 2,500 tested, under 10 active; shares compounds with Scp-1 inhibitor;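 note: compounds added after enzyme reaction finished so only phosphate colour detection is probed; plate controls were DMSO wells with completed Scp-1 reaction for no effect and substrate wells lacking enzyme for full effect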
Scp-1 Tm shift: Scp-1 binding by thermal shift, confirmation, orthogonal assay for Scp-1 inhibitor project, biophysical, differential scanning fluorimetry | shares compounds with Scp-1 inhibitor | Recombinant SCP1, Sypro Orange thermal shift Tm | thermal shift relative to vanadate control, % at 40 µM | 25% of 1,500 active;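 active = substances whose mean melting-temperature shift, as a percentage of the reference inhibitor's shift, reaches about 5.3%, limit read from the data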;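 note: 0% = Tm of DMSO wells and 100% = Tm with sodium orthovanadate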
An asterisk follows results filed as active.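 Rule for the calls, unless noted: active = inhibition of at least 30% at 20 µM; inactive = the rest.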

Results for O=C(Nc1ccccc1)C1CCCN1C(=O)NCc1ccccc1 (stereo not drawn) ?
Scp-1 inhibitor: -6; SUMO1-SIM PPI: 4; GRK2 inh: 0; LMPTP block: 1; DNMT1 inh: 1; STEP inh: -4

What do the screens show for `CC(Sc1ccc(Cl)cc1)C(=O)NNC(=O)c1ccccc1O` (stereo not drawn)?
Scp-1 inhibitor: -13; SUMO1-SIM PPI: 5; GRK2 inh: 0; LMPTP block: 2; DNMT1 inh: 2; STEP inh: -2

What do the screens show for `O=C(COc1ccc(Cl)cc1)NNC(=O)c1ccc(=O)[nH]c1`?
Scp-1 inhibitor: 59*; SUMO1-SIM PPI: -3; GRK2 inh: 0; LMPTP block: 0; DNMT1 inh: 1; STEP inh: 2; Scp1 confirm: 26; MG interference: 6

What do the screens show for `Cc1ccc(-c2c(C#N)c(N)nc3c2CCCCC3)cc1`?
Scp-1 inhibitor: -5; SUMO1-SIM PPI: -1; GRK2 inh: 3; LMPTP block: -1; DNMT1 inh: 4; STEP inh: 2

How did c1ccc2c(c1)nc(N1CCCCCC1)c1ccccc12 do in these assays?
Scp-1 inhibitor: 112*; SUMO1-SIM PPI: -1; GRK2 inh: 2; LMPTP block: 2; DNMT1 inh: 0; STEP inh: 0; Scp1 confirm: 97*; MG interference: -1; Scp-1 Tm shift: -7

Results for O=C(NNC(=O)c1ccccc1Br)c1ccc2nc[nH]c2c1 ?
Scp-1 inhibitor: 73*; SUMO1-SIM PPI: 12; GRK2 inh: 29; LMPTP block: 5; DNMT1 inh: 22; STEP inh: 18; Scp1 confirm: 66*; MG interference: -10; Scp-1 Tm shift: 3

What do the screens show for `O=C(CSc1nnc(CNC(=O)c2c(F)cccc2F)o1)NCc1ccco1`?
Scp-1 inhibitor: 68*; SUMO1-SIM PPI: 6; GRK2 inh: 18; LMPTP block: 2; DNMT1 inh: 10; STEP inh: 2; Scp1 confirm: 33*; MG interference: 3; Scp-1 Tm shift: -22

What do the screens show for `CCOc1ccccc1NC(=O)C1=C(C)NC(=S)NC1c1cccs1` (stereo not drawn)?
Scp-1 inhibitor: 64*; SUMO1-SIM PPI: 0; GRK2 inh: 5; LMPTP block: -2; DNMT1 inh: 3; STEP inh: 0; Scp1 confirm: -10; MG interference: -11

What do the screens show for `CCC(=O)C1CCCN(C(=O)c2ccc(OC3CCN(C(=O)c4cccnc4)CC3)cc2)C1` (stereo not drawn)?
Scp-1 inhibitor: -5; SUMO1-SIM PPI: 3; GRK2 inh: 0; LMPTP block: -1; DNMT1 inh: 1; STEP inh: 0
